Measurements: ChEMBL document CHEMBL3868624, “Design, synthesis, biological evaluation, and molecular modeling studies of chalcone-rivastigmine hybrids as cholinesterase inhibitors” (Bioorg Med Chem, 2017)
The source made the active and inactive calls. No cut-off for these calls is given here.

Experiments:
Cholinesterase [1] = molecular target: T1, Cholinesterase (Homo sapiens, UniProt P06276); test: Inhibition of human serum BChE using S-Butyrylthiocholine iodide as substrate at 10 uM preincubated for 15 mins followed by substrate addition by Ellman's method
[2] = Cytotoxicity against human SH-SY5Y cells assessed as cell viability at 25 uM after 48 hrs by MTT assay relative to control; assay type: toxicity, cell-based; details: read-out: Activity
In short: (§1)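 SH-SY5Y cells seeded at 5×10³ per well and grown 16-18 h, then exposed to 6.25, 12.5, 25, 50 or 100 µM compound for 48 h. MTT (2.5 mg/mL solution) was added for 4 h at 37 °C, 5% CO₂. Formazan was dissolved in DMSO and absorbance read at 490 nm. Viability is relative to control, mean ± SEM of experiments in triplicate.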

[3] = Cytotoxicity against human SH-SY5Y cells assessed as cell viability at 50 uM after 48 hrs by MTT assay relative to control; assay type: toxicity, cell-based; details: read-out: Activity; in short: as §1
[4] = Cytotoxicity against human SH-SY5Y cells assessed as cell viability at 12.5 uM after 48 hrs by MTT assay relative to control; assay type: toxicity, cell-based; details: read-out: Activity; in short: as §1
[5] = Cytotoxicity against human SH-SY5Y cells assessed as cell viability at 100 uM after 48 hrs by MTT assay relative to control; assay type: toxicity, cell-based; details: read-out: Activity; in short: as §1
[6] = Cytotoxicity against human SH-SY5Y cells assessed as cell viability at 6.25 uM after 48 hrs by MTT assay relative to control; assay type: toxicity, cell-based; details: read-out: Activity; in short: as §1
Cholinesterase [7] = molecular target: T1, Cholinesterase; test: Inhibition of human serum BChE using S-Butyrylthiocholine iodide as substrate preincubated for 15 mins followed by substrate addition by Ellman's method
In short: (§2)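 Ellman assay in phosphate buffer pH 8.0 (0.08 M Na₂HPO₄/0.02 M NaH₂PO₄). hAChE at 0.004 U/mL or hBChE at 0.002 U/mL was preincubated with compound for 15 min at 37 °C. DTNB and ATC (hAChE) or BTC (hBChE) were added, each 50 µM final. A412 was read over 5 min and inhibition set against no-compound wells. IC50 from a variable-slope fit, mean ± SD of three independent experiments.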

SH-SY5Y = test: Antioxidant activity against t-BHP-induced oxidative stress in human SH-SY5Y cells assessed as inhibition of ROS production at 1 to 5 uM after 24 hrs by DCFH-DA probe based flow cytometric analysis; assay type: functional, cell-based
In short: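 SH-SY5Y cells seeded at 5×10^4 per well, left 16-18 h, then exposed to compound for 24 h. Cells were washed in PBS and loaded with 5 μM DCFH-DA together with 100 μM t-BHP in PBS, 30 min at 37 °C, 5% CO2. After washing and resuspension, flow cytometry read ex 488/em 525 nm. Value reported as (FIsample−FIblank)/(FIcontrol−FIblank)×100%, untreated cells as control, curcumin as positive control.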

Acetylcholinesterase [8] = molecular target: T2, Acetylcholinesterase (Homo sapiens, UniProt P22303); test: Non-competitive inhibition of human recombinant AChE using acetylthiocholine iodide as substrate preincubated for 15 mins followed by substrate addition by Lineweaver-Burk plot analysis
In short: (§3)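 For kinetics, hAChE (0.004 U/mL) or hBChE (0.002 U/mL) was preincubated 15 min at 37 °C with inhibitor at three concentrations spanning 100-900 nM. DTNB was then added, followed by ATC or BTC at six serial concentrations from 0.125 to 1 mM. A412 was read for 5 min at 1-min intervals. Km and Vmax came from Michaelis-Menten fits, and mechanism from Lineweaver-Burk plots.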

Cholinesterase [9] = molecular target: T1, Cholinesterase; test: Non-competitive inhibition of human serum BChE using S-Butyrylthiocholine iodide as substrate preincubated for 15 mins followed by substrate addition by Lineweaver-Burk plot analysis; in short: as §3
Acetylcholinesterase [10] = molecular target: T2, Acetylcholinesterase; test: Inhibition of human recombinant AChE using acetylthiocholine iodide as substrate preincubated for 15 mins followed by substrate addition by Ellman's method; in short: as §2

T1 sequence (P06276 whole entry): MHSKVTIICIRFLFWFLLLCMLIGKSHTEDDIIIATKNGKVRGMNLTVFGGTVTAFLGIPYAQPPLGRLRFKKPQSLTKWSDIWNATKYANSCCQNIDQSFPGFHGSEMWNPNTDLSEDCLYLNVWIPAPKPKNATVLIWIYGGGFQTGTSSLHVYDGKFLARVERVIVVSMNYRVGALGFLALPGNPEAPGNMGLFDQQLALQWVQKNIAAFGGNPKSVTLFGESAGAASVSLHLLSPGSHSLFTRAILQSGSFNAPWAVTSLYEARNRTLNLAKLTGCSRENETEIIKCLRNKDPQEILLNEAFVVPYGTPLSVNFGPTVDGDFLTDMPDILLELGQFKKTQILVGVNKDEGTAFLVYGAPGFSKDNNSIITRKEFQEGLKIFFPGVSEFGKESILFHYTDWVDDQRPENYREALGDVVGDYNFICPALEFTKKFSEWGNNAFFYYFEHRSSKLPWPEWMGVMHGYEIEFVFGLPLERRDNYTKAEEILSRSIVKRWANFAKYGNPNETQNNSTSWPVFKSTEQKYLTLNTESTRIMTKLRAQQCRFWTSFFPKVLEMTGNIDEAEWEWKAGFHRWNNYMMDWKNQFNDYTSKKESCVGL
T2 sequence (P22303 whole entry): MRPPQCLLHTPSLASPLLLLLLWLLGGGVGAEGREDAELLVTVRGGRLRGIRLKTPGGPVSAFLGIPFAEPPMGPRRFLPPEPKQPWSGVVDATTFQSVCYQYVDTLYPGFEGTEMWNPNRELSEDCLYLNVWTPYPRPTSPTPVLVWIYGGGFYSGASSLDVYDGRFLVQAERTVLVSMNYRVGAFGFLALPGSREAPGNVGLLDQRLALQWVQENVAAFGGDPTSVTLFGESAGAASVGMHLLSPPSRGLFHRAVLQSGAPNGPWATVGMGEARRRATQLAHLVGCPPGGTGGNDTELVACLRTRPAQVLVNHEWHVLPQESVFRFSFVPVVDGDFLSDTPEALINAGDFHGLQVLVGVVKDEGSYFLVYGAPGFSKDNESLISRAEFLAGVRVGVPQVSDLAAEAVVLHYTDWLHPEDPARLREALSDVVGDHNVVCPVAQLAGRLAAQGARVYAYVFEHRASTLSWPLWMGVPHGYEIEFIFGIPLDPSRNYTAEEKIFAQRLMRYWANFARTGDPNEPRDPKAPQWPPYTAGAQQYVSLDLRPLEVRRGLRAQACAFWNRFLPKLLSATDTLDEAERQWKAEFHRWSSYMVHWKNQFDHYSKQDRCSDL

Structure (SMILES)	inhibition (Cholinesterase [1])	viability at 48 h, 25 µM [2]	viability at 48 h, 50 µM [3]	viability at 48 h, 12.5 µM [4]	viability at 48 h, 100 µM [5]	viability at 48 h, 6.25 µM [6]	IC50 (Cholinesterase [7])	inhibition (SH-SY5Y)	Ki (Acetylcholinesterase [8])	Ki (Cholinesterase [9])	IC50 (Acetylcholinesterase [10])
CCN(C)C(=O)Oc1ccc(C(=O)/C=C/c2ccc(O)cc2)cc1	< 50%										
CCN(C)C(=O)Oc1cccc(/C=C/C(=O)c2ccc(O)cc2)c1	> 50%	60.2%	16.6%	88.7%	2.97%	95.1%	2.52 µM				
CCN(C)C(=O)Oc1ccc(/C=C/C(=O)c2cccc(O)c2)cc1	> 50%	67.1%	16.5%	93.9%	0.81%	96.1%	5.6 µM				
CN(C)C(=O)Oc1cc(OC(=O)N(C)C)cc(C(=O)/C=C/c2ccc(O)cc2)c1	< 50%										
CCN(CC)C(=O)Oc1cccc(C(=O)/C=C/c2ccc(OC)cc2)c1	< 50%										
COc1ccc(/C=C/C(=O)c2cccc(O)c2)cc1	< 50%										
CCN(C)C(=O)Oc1ccc(C(=O)/C=C/c2ccc(OC)cc2)cc1	> 50%	83.2%	52.7%	86.1%	0.22%	95.5%	7.36 µM				
CN(C)C(=O)Oc1ccc(/C=C/C(=O)c2ccc(O)cc2)cc1	> 50%	60.4%	28.9%	86.6%	13.1%	100%	4.48 µM				
CN(C)C(=O)Oc1ccc(/C=C/C(=O)c2cccc(O)c2)cc1	< 50%										
CCN(C)C(=O)Oc1cccc(C(=O)/C=C/c2ccc(O)cc2)c1	> 50%	49.2%	17.4%	68%	5.42%	96.2%	4.37 µM				
COc1cc(/C=C/C(=O)CC(=O)/C=C/c2ccc(O)c(OC)c2)ccc1O								Active			
CN(C)C(=O)Oc1ccccc1C(=O)/C=C/c1ccc(O)cc1	< 50%										
CCN(C)C(=O)Oc1ccc(/C=C/C(=O)c2ccc(O)cc2)cc1	> 50%	51.5%	22.4%	80.8%	1.39%	91.7%	6.08 µM				
CN(C)C(=O)Oc1cccc(/C=C/C(=O)c2ccc(O)cc2)c1	> 50%	46.2%	11.2%	69.9%	4.37%	83.9%	2.19 µM				
CCN(C)C(=O)Oc1cccc([C@H](C)N(C)C)c1 [RIVASTIGMINE]		86.6%	72.7%	94.7%	56.4%	98.5%					
COc1ccc(/C=C/C(=O)c2cccc(OC(=O)N(C(C)C)C(C)C)c2)cc1	< 50%										
CN(C)C(=O)Oc1cccc(C(=O)/C=C/c2ccc(O)cc2)c1	> 50%	94.6%	71.8%	96.5 to 96.7%	48.3%	102%	0.36 µM		0.52 µM	0.16 µM	0.87 µM
COc1ccc(/C=C/C(=O)c2ccc(O)cc2)cc1	< 50%										
CCN(C)C(=O)Oc1cc(OC(=O)N(C)CC)cc(C(=O)/C=C/c2ccc(O)cc2)c1	< 50%										
CCN(C)C(=O)Oc1cccc(C(=O)/C=C/c2ccc(OC)cc2)c1	> 50%	85.1%	66.3%	100%	0.63%	101%	3.93 µM				
CCN(CC)C(=O)Oc1cccc(C(=O)/C=C/c2ccc(O)cc2)c1	< 50%										
CCN(C)C(=O)Oc1ccccc1C(=O)/C=C/c1ccc(O)cc1	> 50%	64.7%	51.7%	76.4%	52.2%	86%	4.37 to 5.97 µM				
CN(C)C(=O)Oc1ccc(C(=O)/C=C/c2ccc(O)cc2)cc1	< 50%										
CC(C)N(C(=O)Oc1cccc(C(=O)/C=C/c2ccc(O)cc2)c1)C(C)C	< 50%										
CCN(C)C(=O)Oc1cccc(/C=C/C(=O)c2cccc(O)c2)c1	> 50%	53%	11.2%	88.2%	0.16%	101%	2.87 µM				
COc1ccc(/C=C/C(=O)c2cccc(OC(=O)N(C)C)c2)cc1	> 50%	74.3%	20%	95.3%	0.67%	101%	3.37 µM				8.05 µM
CN(C)C(=O)Oc1cccc(/C=C/C(=O)c2cccc(O)c2)c1	> 50%	57.1%	15.1%	82.6%	1.03%	85.9%	1.91 µM				
COc1ccc(/C=C/C(=O)c2ccc(OC(=O)N(C)C)cc2)cc1	< 50%										
